Screens deposited in PubChem by Broad Institute.
C2C12 statin = protects C2C12 myotubes from simvastatin toxicity | ATP luminescence, 48 h; scaled: DMSO 0, geranylgeraniol control 100 | rescue of ATP level, % at 7.49 µM | hit rate 0.78% among 330,000 | AID 602340;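 active = mean ATP rescue above about 67%, or every replicate alone reaching that limit, limit read from the data, passing the limit was not always enough; inconclusive = no clear call, values can overlap the other calls; inactive = mean under the limit and some replicate under it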;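 also: myotubes were challenged with 10 µM simvastatin during compound exposure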
S100A4 inh HTS = inhibitors of human S100A4 binding to myosin IIA peptide. hit rate 0.14% among 360,000. P26447. inhibition, % at 10.7 µM. S100A4/TAMRA-MyoIIA peptide fluorescence polarization. AID 652163;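 active = mean inhibition of at least 70% across replicates, with every replicate also reaching that level; inconclusive = mean inhibition reaches 70% but some replicates fall short; inactive = mean inhibition below 70%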
Target sequence (P26447 whole entry, looked up): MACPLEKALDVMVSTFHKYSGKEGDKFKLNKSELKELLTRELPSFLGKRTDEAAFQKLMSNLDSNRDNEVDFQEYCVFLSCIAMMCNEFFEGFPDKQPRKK
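Assay system: human S100A4 monomer with TAMRA-labelled myosin IIA peptide / Buffer or medium: Calcium-containing HEPES buffer, pH 7.2 / Reagent: TAMRA-labelled myosin IIA heavy-chain peptide probe, 5 nM / Compound: one dose per compound / Timing: polarization read 5 min after assay mix addition, stable 5–60 min / Benchmarks: neutral control DMSO, positive control TFP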
DENV2 CPE rescue = inhibitors of DENV2 cytopathic effect. DENV2-infected cells, cytopathic effect rescue, plate reader. CPE inhibition, % at 9.99 µM. hit rate 1.7% among 350,000. AID 651640; in the data active = CPE inhibition above about 20%, passing the limit was not always enough; inconclusive = no clear call, values can overlap the other calls; tested in BHK-21 cells;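 also: 0% = median of neutral control wells and 100% = median of positive control wells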
PGC1a acetyl inh = lowers PGC1a acetylation signal in U2OS cells; AlphaScreen anti-acetyl-lysine; with virally co-expressed GCN5 acetyltransferase; inhibition, % at 15.6 µM; hit rate 0.17% among 350,000; AID 651687;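 active = every replicate shows inhibition of at least 40%; inconclusive = mean inhibition at least 40% but some replicate below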;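 also: 0% = neutral control wells and 100% = positive control wells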
SIRT5 block = sirtuin-5 (human) deacylase inhibition; Purified SirT5, succinyl-peptide AMC, trypsin-coupled fluorescence; inhibition, % at 15 µM; hit rate 1.1% among 330,000; in the data active = inhibition above about 15%; inconclusive = no clear call, values can overlap the other calls
Target sequence (Q9NXA8 whole entry, looked up): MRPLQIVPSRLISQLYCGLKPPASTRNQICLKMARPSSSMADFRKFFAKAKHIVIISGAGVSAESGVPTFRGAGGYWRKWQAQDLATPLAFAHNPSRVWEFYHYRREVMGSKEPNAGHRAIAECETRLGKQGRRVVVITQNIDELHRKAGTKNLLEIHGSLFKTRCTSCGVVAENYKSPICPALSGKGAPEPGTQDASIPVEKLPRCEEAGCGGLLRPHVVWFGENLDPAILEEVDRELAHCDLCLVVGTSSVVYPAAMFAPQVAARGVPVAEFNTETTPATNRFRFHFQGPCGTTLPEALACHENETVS
Starred values were filed as active, the others as inactive; ? = inconclusive; · = no result shown. Hits are enriched below; roughly 2.9% of the tested compounds scored in any of these assays.

SMILES	C2C12 statin	S100A4 inh HTS	DENV2 CPE rescue	PGC1a acetyl inh	SIRT5 block
C[C@@H]1CN([C@H](C)CO)C(=O)Cc2cc(NC(=O)Cc3cn(C)c4ccccc34)ccc2O[C@H]1CN(C)S(=O)(=O)c1ccc(F)cc1	-13	-14	-9	-9	-2
O=S(=O)(Cc1ccccc1)N1CCCCN2[C@H](CO)[C@H](c3ccc(-c4ccc(F)cc4)cc3)[C@H]2C1	-37	-3	-23	8	6
O=C(NCC(=O)N(Cc1cccs1)C(C(=O)NC1CCCCC1)c1cccnc1)c1ccco1 (centres undefined)	133*	·	·	-8	·
COCC(=O)N1C[C@H]2CON(C)[C@H]2C[C@H]1c1cccc(-c2ccc(C#N)cc2)c1	-5	-19	-6	-6	-1
Cc1ccccc1S(=O)(=O)N1[C@@H](c2ccc(Br)cc2)C(C(=O)O)=CC[C@H]1c1ccc(Cl)cc1	4	2	4	15	1
CCC(=O)N1C[C@H]2[C@@H](c3ccccc31)[C@H](CO)N2Cc1cc(F)ccc1F	16	4	-6	-6	16*
O=c1c2[nH]c3cccc(Cl)c3c2ncn1CCN1CCCCC1	103*	·	·	1	·
Cc1cccc(C)c1NC(=O)COC(=O)c1cc(=O)[nH]c2ccccc12	-10	6	?	-6	17*
CCC(=O)N(C)C[C@H]1Oc2ncc(-c3ccc(C(=O)N(C)C)cc3)cc2C(=O)N([C@@H](C)CO)C[C@H]1C	-3	111*	8	-5	5
Cc1noc(C)c1S(=O)(=O)Nc1ccc2c(c1)C(=O)N([C@H](C)CO)C[C@@H](C)[C@H](CN(C)S(=O)(=O)c1ccc(F)cc1)OCCCC[C@@H](C)O2	·	-21	-7	25	1
CCOC(=O)c1[nH]c(C)c(C(=O)NC2CCCCC2)c1C	2	0	-2	1	·
COc1ccc(CN(C)C[C@H]2Oc3ccc(NC(=O)Nc4ccc(C(F)(F)F)cc4)cc3C(=O)N([C@H](C)CO)C[C@H]2C)cc1	-14	1	13	1	0
O=C(NCC[C@@H]1CC[C@@H](NS(=O)(=O)c2cccc(Cl)c2)[C@H](CO)O1)c1cnccn1	16	7	-8	17	1
CN(C)C(=O)C[C@H]1CC[C@H]2[C@@H](COc3ccc(NC(=O)c4cnccn4)cc3C(=O)N2C)O1	1	7	60*	-1	3
COc1ccc2c3c(n(C)c2c1)[C@H](CO)NCC31CN(S(=O)(=O)c2ccccc2)C1	·	-14	?	0	·
Cn1nc(C(=O)NNC(=O)c2cccc(Cl)c2)c2ccccc2c1=O	-5	-8	67*	-3	1
O=C(OCC(=O)N1CCOCC1)c1ccccc1SCC(=O)N1CCCC1	118*	·	·	3	·
C[C@H](NC(=O)C[C@H]1CC[C@H](NC(=O)C2CCOCC2)[C@@H](CO)O1)c1ccccc1	-8	9	9	-7	-1
Cc1ccc(NC(=O)c2cccc(OCc3c(C)noc3C)c2)cc1	105*	·	·	-15	·
CN(C)C(=O)[C@H]1[C@H](CO)[C@H]2Cn3c(ccc(-c4ccccc4)c3=O)[C@@H]1N2Cc1ccccn1	3	30	5	·	-27
C[C@H](CO)N1C[C@H](C)[C@@H](CN(C)Cc2ccc(Cl)c(Cl)c2)OCCCC[C@H](C)Oc2ccc(NC(=O)CCC(F)(F)F)cc2C1=O	2	-6	-2	1	0
C[C@@H]1CN([C@H](C)CO)C(=O)Cc2cc(NC(=O)CCCCCC(=O)Nc3ccccc3N)ccc2O[C@@H]1CN(C)CC1CC1	0	0	11	-1	-2
O=C(C[C@H]1C[C@@H]2c3cc(NC(=O)Cc4ccncc4)ccc3O[C@@H]2[C@H](CO)O1)NCc1cccnc1	-13	1	-12	·	3
Cc1oc2ccc(O)cc2c1C(=O)c1ccc([N+](=O)[O-])cc1	·	8	-4	·	-2
C[C@@H]1CN([C@H](C)CO)C(=O)c2cccc(NS(=O)(=O)c3ccccc3)c2O[C@H]1CN(C)C(=O)Nc1ccc(C(F)(F)F)cc1	-9	-3	17	-7	9
SMILES	C2C12 statin	S100A4 inh HTS	DENV2 CPE rescue	PGC1a acetyl inh	SIRT5 block
COc1cccc(S(=O)(=O)N(C)C[C@H]2Oc3cc(C4=CCCC4)ccc3S(=O)(=O)N([C@H](C)CO)C[C@H]2C)c1	-89	-4	-5	-13	21*
O=C(CC1NCCN(Cc2ccccc2)C1=O)Nc1ccccc1 (centres undefined)	·	3	72*	9	·
Cc1noc(C)c1S(=O)(=O)Nc1ccc2c(c1)CC(=O)N([C@H](C)CO)C[C@H](C)[C@H](CN(C)C(=O)Nc1ccc(F)cc1)O2	5	0	-10	0	2
COCC(=O)N1C[C@@H]2[C@H](c3ccccc31)[C@H](CO)N2C(=O)Nc1ccccc1Cl	9	6	27*	7	0
C[C@@H]1CN([C@H](C)CO)C(=O)c2cc(NC(=O)Cn3cnnn3)ccc2O[C@@H]1CN(C)C(=O)Nc1ccc(C(F)(F)F)cc1	-29	-7	59*	8	4
CC(C)NC(=O)Nc1ccc2c(c1)C(=O)N([C@@H](C)CO)C[C@H](C)[C@@H](CN(C)C(=O)Nc1ccc3c(c1)OCO3)O2	-1	3	21*	-1	-3
CC#CCN1C(=O)N[C@@H](c2ccccc2)C(C(=O)OC)=C1C	-2	1	33*	-1	0
COc1ccc(CN(C)C[C@@H]2OCCCC[C@H](C)Oc3ccc(NC(=O)c4ccncc4)cc3C(=O)N([C@H](C)CO)C[C@@H]2C)cc1	·	15	1	2	0
CC(C)C[C@H](NC(=O)c1nc[nH]c1C(=O)NCCCCCNC(=O)OC(C)(C)C)C(=O)OCc1ccccc1	-4	-1	15	·	·
Cc1ccc(SCCC(=O)NC2CC2)cc1	-11	-1	-5	8	16*
CC(C)C#Cc1ccc([C@@H]2[C@H](CO)N3C(=O)CN(C(=O)C4CCCCC4)C[C@@H]23)cc1	·	10	7	3	24*
O=C(O)c1c2c(nc3ccccc13)/C(=C/c1cccc([N+](=O)[O-])c1)CCC2	6	1	-2	6	97*
COCc1nc2ccccc2n1Cc1ccc(Br)cc1	79*	·	·	-11	·
CCC(=O)N(C)C[C@@H]1Oc2ncc(-c3ccc(C#N)cc3)cc2C(=O)N([C@H](C)CO)C[C@@H]1C	2	-3	70*	0	-2
Cc1cc(C)n(C(=O)c2ccc(C)c(S(=O)(=O)N3CCCC3)c2)n1	95*	·	·	-1	·
